Source: PubChem
Hsp70 act: transcriptional activators of Hsp70; HeLa Hsp70 promoter luciferase reporter, luminescence; scaled: vehicle 0, proteasome-inhibitor control 100%; activation, % at 10 µM; 0.04% of 200,000 active;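 active = activation above the mean across all tested compounds plus 3 SD, cutoff set per campaign, cut at about 5.5% in these data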;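 also: 100% = MG132 at 30 µM as the positive control and 0% = DMSO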
T cruzi inh: blocks replication of Trypanosoma cruzi; T. cruzi beta-gal in NIH3T3, luminescence, 90 h; inhibition, % (concentration not given with the values); 1.4% of 300,000 active; AID 1885;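 active = mean inhibition across valid replicates above about 55%, limit read from the data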;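 also: signal also drops with host cell toxicity which is not excluded here; 0% = plate median of DMSO wells and 100% = zero luminescence signal; higher percent means less beta-gal luminescence so fewer parasites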
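Assay system: NIH/3T3 host cells with β-galactosidase reporter T. cruzi; input: 5,000 host fibroblasts per well; compound: single 50 nL compound addition per well in DMSO; timing: ≥90 h infection period, 3 h prior cell attachment; measured by: GalScreen β-gal luminescence, detergent lysis, 60 min; evaluation: percent inhibition of parasite-derived β-gal signal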
HSF1 inhib: HSF1 inhibition. 0.77% of 300,000 active. NIH3T3-HGL HSE-luciferase, MG132-induced, luminescence 8 h; stronger effect = lower value. AID 2098. activity change, negative = inhibition, % at 7.5 µM (by protocol);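 active = more than half of replicate wells show activity change below -50%, luminescence cut by over half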;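 also: luciferase reports HSF-1 transcriptional activity via heat shock element; 0% = median of DMSO wells and -100% = zero luminescence signal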
HSF-1 act: increases HSF-1 driven luciferase reporter signal; NIH3T3-HGL HSF-1 luciferase reporter, MG132, 8 h; 100% = twice DMSO control signal; activation, % at 9 µM; 1.7% of 300,000 active; AID 504408;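 active = mean replicate activation of at least 50% with a set share of replicates each reaching 50%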;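 also: 0% = median of the neutral control wells and 100% = twice that signal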
Lmaj promast: Leishmania major promastigote growth inhibition | Leishmania major promastigotes, resazurin fluorescence viability | inhibition, % at 10 µM | 9% of 200,000 active | AID 1063; in the data active = inhibition above about 50%;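 also: promastigotes grown with compound for 44 hours at 28 °C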
The depositor's hits bear a star; ? = inconclusive; · = no result shown. The entries come from a sample that favours hits as a whole.

SMILES | Hsp70 act | T cruzi inh | HSF1 inhib | HSF-1 act | Lmaj promast
CC[C@H]1CN2CC[C@@]3(C(=O)Nc4ccccc43)[C@@H]2C[C@@H]1/C(=C\OC)C(=O)OC | · | 3.0 | -0.9 | 2.7 | ·
COc1ccccc1C(=O)C1CCCN(Cc2cnc(C)s2)C1 (stereo unspecified) | -0.3 | 19.4 | · | · | 5.5
c1ccc(-c2cc(-c3ccccc3)[n+](-c3ccccc3)c(-c3ccccc3)c2)cc1 | · | 42.4 | -12.6 | -16.7 | ·
CCC(C)NC(=O)c1c(N)n(CC2CCCO2)c2nc3ccccc3nc12 (stereo unspecified) | -0.4 | 18.5 | -7.5 | 6.0 | 67.3*
O=c1[nH]c(=O)n(CCC2=CCCCC2)c(O)c1/C=N/Nc1ccccc1 | -0.4 | 30.9 | 7.2 | ? | 80.5*
O=c1[nH]c(=O)n(Cc2ccccc2)c(O)c1C=NCCN1CCNCC1 | -0.4 | -23.7 | -84.8* | -88.7 | -2.7
CNCC(=O)c1ccccc1 | · | -5.1 | -5.5 | 10.4 | ·
COc1cc(OC)c2c(c1)OCC1CON(C)C21 (stereo unspecified) | -0.1 | -7.8 | -78.0* | -80.8 | -4.2
O=c1[nH]c(=O)n(CCC2=CCCCC2)c(O)c1/C=N/Nc1cccc2ccccc12 | · | 28.2 | -4.7 | 25.1 | ·
COC(=O)C1(C(=O)O)Cc2cc([N+](=O)[O-])ccc2N2CCCC21 (stereo unspecified) | · | -2.6 | 2.4 | -10.3 | ·
Cc1nn(Cc2ccccc2Cl)c(Cl)c1C(=O)OCC(=O)NC(=O)NC1CCCCC1 | -0.4 | 0.4 | -2.8 | 6.4 | 52.2*
CCc1ccc(CN2CCCC(C(=O)c3sccc3C)C2)o1 (stereo unspecified) | -0.3 | 54.8* | 17.4 | 34.8 | -0.3
CN1C(=O)C(=Cc2sc(=O)n(-c3ccccc3)c2N2CCCCC2)C(=O)N(C)C1=O | · | -4.6 | 26.6 | 66.7* | ·
COc1ccc(CNCCc2c(C)[nH]c3ccc(OC(F)(F)F)cc23)c(OC)c1 | · | 58.7* | -5.9 | 3.2 | ·
CC(=O)OC1(c2ccccc2)CCN(C)CC1(C)C (stereo unspecified) | -0.2 | -3.2 | -0.9 | -1.7 | -1.7
O=C1CN=C(c2ccccc2)c2ccccc2N1Cc1ccc(C(F)(F)F)cc1 | -0.3 | 39.3 | 12.6 | 26.3 | 5.5
O=C1CCN(C(=O)C(Cl)Cl)N1 | 0.0 | -8.4 | -3.4 | -5.3 | -7.0
CSc1ccccc1C(=O)C1CCCN(Cc2ccccn2)C1 (stereo unspecified) | -0.3 | 5.4 | -0.9 | -6.4 | 1.2
C=CCn1c(O)c(C=NCCN2CCNCC2)c(=O)[nH]c1=O | 0.0 | -6.8 | -3.6 | -8.2 | -1.8
CCOC(=O)C1(CCc2ccccc2)CCN(Cc2ccc(NC(C)=O)cc2)CC1 | · | -6.2 | -2.4 | -10.5 | ·
O=C(CNC1CCCCC1)N1CCC2(CC1)OCCO2 | -0.2 | -7.2 | -3.8 | -5.3 | -6.6
COc1cccc(C(=O)C2CCCN(Cc3cccc4c3OCO4)C2)c1 (stereo unspecified) | -0.2 | 44.1 | -2.2 | -1.8 | 10.0
CCC(C)NC(=O)c1c(N)n(Cc2ccc3c(c2)OCO3)c2nc3ccccc3nc12 (stereo unspecified) | -0.2 | 34.8 | 5.4 | -17.3 | 65.2*
COc1ccc(CN2CCCCC2c2cccnc2)cc1C (stereo unspecified) | -0.4 | 51.7 | 0.3 | 5.0 | 44.4
O=Cc1cn(Cc2ccc([N+](=O)[O-])cc2)c2ccccc12 | -0.4 | -3.7 | 8.1 | 4.1 | 7.1
CCOC(=O)C1(CCc2ccccc2)CCN(Cc2ccc3c(c2)OCCO3)CC1 | -0.2 | 23.0 | -4.8 | 1.9 | 84.3*
Cc1oc(-c2ccccc2Cl)nc1CN1C(=O)CN=C(c2ccccc2)c2ccccc21 | -0.1 | -7.6 | 59.5 | 94.6* | 34.2
COc1ccccc1CN1CCN(Cc2ccc(Cl)cc2)CC1 | -0.2 | 58.1* | 4.8 | -1.2 | 12.2
O=C(c1ccc(C(F)(F)F)cc1)C1CCCN(C2CCSCC2)C1 (stereo unspecified) | 0.2 | 3.9 | 6.5 | 9.9 | 91.9*
Cc1cccc(CCNCc2cc3cccc(C)c3[nH]c2=O)c1 | · | 35.2 | -3.8 | 11.0 | ·
